This note sets out measurements from ChEMBL document CHEMBL4118021, “Studies of TAK1-centered polypharmacology with novel covalent TAK1 inhibitors” (Bioorg Med Chem, 2017).

Data set [1] concerns the target Thioredoxin (Homo sapiens) (UniProt P10599). The data set is described as follows: Binding affinity to TXN in human NCI-H23 cells at 1 uM by mass spectrometry based pull down assay. The format is cell-based.
The target in data set [2] is Gelsolin (Homo sapiens) (UniProt P06396). Briefly: Binding affinity to GSN in human NCI-H358 cells at 1 uM by mass spectrometry based pull down assay. The data set is classed as cell-based.
Gelsolin (Homo sapiens), sequence (P06396 whole entry): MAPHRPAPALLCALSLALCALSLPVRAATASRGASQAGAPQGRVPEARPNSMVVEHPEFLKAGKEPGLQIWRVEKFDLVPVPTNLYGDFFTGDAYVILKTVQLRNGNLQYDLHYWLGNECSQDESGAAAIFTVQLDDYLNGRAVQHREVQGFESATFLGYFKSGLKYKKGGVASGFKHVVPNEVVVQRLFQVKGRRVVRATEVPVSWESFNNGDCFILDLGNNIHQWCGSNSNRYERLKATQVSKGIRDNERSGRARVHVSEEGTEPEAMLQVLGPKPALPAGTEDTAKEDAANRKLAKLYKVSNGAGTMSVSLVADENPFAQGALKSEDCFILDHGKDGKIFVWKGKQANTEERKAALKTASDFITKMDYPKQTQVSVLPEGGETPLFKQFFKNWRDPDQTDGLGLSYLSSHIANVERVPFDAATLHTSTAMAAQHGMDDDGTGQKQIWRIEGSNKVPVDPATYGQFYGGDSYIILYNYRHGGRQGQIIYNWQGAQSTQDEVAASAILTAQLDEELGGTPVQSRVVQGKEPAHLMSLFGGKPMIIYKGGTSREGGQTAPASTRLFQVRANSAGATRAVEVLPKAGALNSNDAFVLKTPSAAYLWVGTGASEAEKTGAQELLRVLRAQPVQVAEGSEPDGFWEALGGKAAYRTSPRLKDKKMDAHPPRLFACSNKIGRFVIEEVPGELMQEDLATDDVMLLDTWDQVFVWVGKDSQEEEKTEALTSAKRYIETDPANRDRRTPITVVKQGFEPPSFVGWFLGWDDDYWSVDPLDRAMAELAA
In data set [3] the target is UV radiation resistance-associated gene protein (Homo sapiens) (UniProt Q9P2Y5). Briefly: Binding affinity to UVRAG in human NCI-H23 cells at 1 uM by mass spectrometry based pull down assay. The data set is classed as cell-based.
UV radiation resistance-associated gene protein (Homo sapiens), sequence (Q9P2Y5 whole entry): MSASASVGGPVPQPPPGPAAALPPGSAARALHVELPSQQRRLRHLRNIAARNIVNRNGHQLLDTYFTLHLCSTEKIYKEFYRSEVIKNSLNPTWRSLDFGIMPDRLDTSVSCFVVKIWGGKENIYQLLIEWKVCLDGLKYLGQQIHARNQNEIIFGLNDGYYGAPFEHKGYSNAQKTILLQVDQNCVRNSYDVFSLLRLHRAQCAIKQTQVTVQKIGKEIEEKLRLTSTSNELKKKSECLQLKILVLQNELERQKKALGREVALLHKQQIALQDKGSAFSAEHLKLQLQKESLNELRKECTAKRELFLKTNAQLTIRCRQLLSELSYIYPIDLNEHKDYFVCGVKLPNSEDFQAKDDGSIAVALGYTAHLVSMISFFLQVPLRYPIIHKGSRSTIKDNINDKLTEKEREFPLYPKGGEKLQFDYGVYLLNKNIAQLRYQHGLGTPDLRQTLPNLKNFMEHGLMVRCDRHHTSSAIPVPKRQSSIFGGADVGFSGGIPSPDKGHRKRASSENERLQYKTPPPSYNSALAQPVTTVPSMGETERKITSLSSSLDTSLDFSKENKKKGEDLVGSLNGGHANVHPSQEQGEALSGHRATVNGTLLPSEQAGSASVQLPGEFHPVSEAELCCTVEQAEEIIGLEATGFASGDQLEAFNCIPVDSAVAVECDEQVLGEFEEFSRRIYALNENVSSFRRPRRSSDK
The target of data set [4] is Small ribosomal subunit protein mS29 (Homo sapiens) (UniProt P51398). The data set is described as follows: Binding affinity to DAP3 in human NCI-H23 cells at 1 uM by mass spectrometry based pull down assay. The format is cell-based.
For data set [5], the target named is Glutathione S-transferase kappa 1 (Homo sapiens) (UniProt Q9Y2Q3). Briefly: Binding affinity to GSTK1 in human NCI-H23 cells at 1 uM by mass spectrometry based pull down assay. The format is cell-based.
Glutathione S-transferase kappa 1 (Homo sapiens), sequence (Q9Y2Q3 whole entry): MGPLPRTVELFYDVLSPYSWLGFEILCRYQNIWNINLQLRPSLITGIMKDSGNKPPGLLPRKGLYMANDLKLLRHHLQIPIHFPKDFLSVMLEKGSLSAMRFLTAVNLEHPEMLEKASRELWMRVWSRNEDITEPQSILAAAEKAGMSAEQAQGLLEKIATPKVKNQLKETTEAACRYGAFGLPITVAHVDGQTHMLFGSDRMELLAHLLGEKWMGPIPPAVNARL
The target in data set [6] is Protein disulfide-isomerase (Homo sapiens) (UniProt P07237). The data set is described as follows: Binding affinity to P4HB in human NCI-H358 cells at 1 uM by mass spectrometry based pull down assay. The data set is classed as cell-based.
Data set [7] addresses Heterogeneous nuclear ribonucleoprotein H2 (Homo sapiens) (UniProt P55795). The data set is described as follows: Binding affinity to HNRNPH2 in human NCI-H23 cells at 1 uM by mass spectrometry based pull down assay. The format is cell-based.
Data set [8] deals with RuvB-like 1 (Homo sapiens) (UniProt Q9Y265). Briefly: Binding affinity to RUVBL1 in human NCI-H358 cells at 1 uM by mass spectrometry based pull down assay. The format is cell-based.
RuvB-like 1 (Homo sapiens), sequence (Q9Y265 whole entry): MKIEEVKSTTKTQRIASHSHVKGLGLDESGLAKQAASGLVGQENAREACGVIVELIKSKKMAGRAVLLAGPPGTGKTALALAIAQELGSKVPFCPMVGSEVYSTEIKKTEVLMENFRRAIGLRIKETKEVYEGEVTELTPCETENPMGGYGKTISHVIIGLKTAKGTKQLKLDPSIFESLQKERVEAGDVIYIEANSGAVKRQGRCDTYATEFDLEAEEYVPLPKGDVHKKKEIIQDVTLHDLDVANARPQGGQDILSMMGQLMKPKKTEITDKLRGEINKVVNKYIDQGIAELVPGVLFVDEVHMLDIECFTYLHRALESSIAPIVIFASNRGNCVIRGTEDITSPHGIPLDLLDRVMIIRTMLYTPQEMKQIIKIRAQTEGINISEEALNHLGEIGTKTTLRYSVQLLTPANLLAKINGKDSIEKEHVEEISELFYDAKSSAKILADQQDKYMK
In data set [9] the target is Beclin-1 (Homo sapiens) (UniProt Q14457). Briefly: Binding affinity to BECN1 in human NCI-H23 cells at 1 uM by mass spectrometry based pull down assay. The data set is classed as cell-based.
Beclin-1 (Homo sapiens), sequence (Q14457 whole entry): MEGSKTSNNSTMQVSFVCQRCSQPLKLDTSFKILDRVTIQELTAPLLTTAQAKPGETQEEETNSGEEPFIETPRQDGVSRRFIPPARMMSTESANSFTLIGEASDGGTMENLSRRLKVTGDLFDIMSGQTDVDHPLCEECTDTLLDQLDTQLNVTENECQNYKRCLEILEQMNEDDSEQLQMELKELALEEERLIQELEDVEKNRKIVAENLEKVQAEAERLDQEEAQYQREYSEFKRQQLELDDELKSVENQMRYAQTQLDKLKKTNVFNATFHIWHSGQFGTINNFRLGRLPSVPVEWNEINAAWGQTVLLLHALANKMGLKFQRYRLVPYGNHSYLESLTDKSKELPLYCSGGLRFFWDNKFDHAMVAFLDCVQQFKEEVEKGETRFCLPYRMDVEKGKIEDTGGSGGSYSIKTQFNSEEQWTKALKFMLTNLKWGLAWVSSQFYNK
For data set [10], the target named is DNA replication licensing factor MCM6 (Homo sapiens) (UniProt Q14566). Briefly: Binding affinity to MCM6 in human NCI-H23 cells at 1 uM by mass spectrometry based pull down assay. The data set is classed as cell-based.
DNA replication licensing factor MCM6 (Homo sapiens), sequence (Q14566 whole entry): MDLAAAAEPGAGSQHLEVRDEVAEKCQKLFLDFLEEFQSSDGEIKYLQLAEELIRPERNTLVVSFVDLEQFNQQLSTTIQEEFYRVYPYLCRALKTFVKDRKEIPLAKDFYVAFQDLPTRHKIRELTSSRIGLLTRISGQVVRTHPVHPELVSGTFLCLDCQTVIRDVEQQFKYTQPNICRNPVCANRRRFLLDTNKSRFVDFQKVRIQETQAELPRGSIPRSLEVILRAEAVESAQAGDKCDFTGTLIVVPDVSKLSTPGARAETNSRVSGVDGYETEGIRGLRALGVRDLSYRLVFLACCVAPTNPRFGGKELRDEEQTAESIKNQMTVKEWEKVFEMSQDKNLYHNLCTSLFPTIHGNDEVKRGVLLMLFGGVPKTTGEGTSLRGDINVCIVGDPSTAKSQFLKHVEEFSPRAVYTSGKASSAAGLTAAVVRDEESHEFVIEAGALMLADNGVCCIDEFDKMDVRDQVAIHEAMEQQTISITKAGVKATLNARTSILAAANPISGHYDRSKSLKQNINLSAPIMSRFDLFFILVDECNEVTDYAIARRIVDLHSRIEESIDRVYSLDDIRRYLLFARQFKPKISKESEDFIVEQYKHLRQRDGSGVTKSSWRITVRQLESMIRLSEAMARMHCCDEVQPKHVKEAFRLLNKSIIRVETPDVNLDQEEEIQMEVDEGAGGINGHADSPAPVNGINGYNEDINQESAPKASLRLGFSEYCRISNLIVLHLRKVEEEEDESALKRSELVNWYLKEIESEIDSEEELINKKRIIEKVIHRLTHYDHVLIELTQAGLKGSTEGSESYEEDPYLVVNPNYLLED
In data set [11] the target is Large ribosomal subunit protein bL19m (Homo sapiens) (UniProt P49406). The data set is described as follows: Binding affinity to MRPL19 in human NCI-H23 cells at 1 uM by mass spectrometry based pull down assay. The data set is classed as cell-based.
Data set [12] deals with ADP-ribose glycohydrolase OARD1 (Homo sapiens) (UniProt Q9Y530). Briefly: Binding affinity to OARD1 in human NCI-H23 cells at 1 uM by mass spectrometry based pull down assay. The format is cell-based.
ADP-ribose glycohydrolase OARD1 (Homo sapiens), sequence (Q9Y530 whole entry): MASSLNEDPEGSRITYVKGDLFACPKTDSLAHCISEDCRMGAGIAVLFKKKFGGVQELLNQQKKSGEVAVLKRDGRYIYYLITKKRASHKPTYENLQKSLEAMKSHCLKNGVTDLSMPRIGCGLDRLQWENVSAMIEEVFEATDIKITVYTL
Data set [13] has as its target 14-3-3 protein epsilon (Homo sapiens) (UniProt P62258). The data set is described as follows: Binding affinity to YWHAE in human NCI-H358 cells at 1 uM by mass spectrometry based pull down assay. The format is cell-based.
For data set [14], the target named is UV radiation resistance-associated gene protein (Homo sapiens) (UniProt Q9P2Y5). Briefly: Binding affinity to UVRAG in human NCI-H358 cells at 1 uM by mass spectrometry based pull down assay. The format is cell-based.
The target of data set [15] is Signal recognition particle 19 kDa protein (Homo sapiens) (UniProt P09132). Briefly: Binding affinity to SRP19 in human NCI-H23 cells at 1 uM by mass spectrometry based pull down assay. The format is cell-based.
Signal recognition particle 19 kDa protein (Homo sapiens), sequence (P09132 whole entry): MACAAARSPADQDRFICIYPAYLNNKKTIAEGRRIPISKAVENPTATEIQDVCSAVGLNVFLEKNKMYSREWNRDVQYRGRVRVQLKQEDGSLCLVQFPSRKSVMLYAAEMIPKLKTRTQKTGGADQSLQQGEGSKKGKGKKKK
Data set [16] has as its target 14-3-3 protein theta (Homo sapiens) (UniProt P27348). The data set is described as follows: Binding affinity to YWHAQ in human NCI-H23 cells at 1 uM by mass spectrometry based pull down assay. The format is cell-based.
Data set [17] has as its target 80S Ribosome (Homo sapiens) (UniProt P08865+P42677+P62753+P15880+P23396+P61247+P62701+P22090+P46782+P62081+P62241+P46781+P46783+P62280+P25398+P62277+P62263+P62841+P62244+P62249+P08708+P62269+P39019+P60866+P63220+P62266+P62847+P62851+P62854+P62979+P62857+P62273+P62861+P39023+P36578+P46777+Q02878+P18124+P62424+P62917+P32969+P27635+P62906+P62913+P30050+P26373+P40429+P50914+P61313+P18621+Q07020+Q02543+P84098+P46778+P35268+P62829+P62750+P83731+P61254+P61353+P46776+P46779+P47914+P62888+P62899+P62910+P49207+P42766+P18077+Q9Y3U8+P83881+P61927+P61513+P63173+P62891+P62945+P05388+P05386). The data set is described as follows: Binding affinity to RPS25 in human NCI-H23 cells at 1 uM by mass spectrometry based pull down assay. The format is cell-based.

The target in data set [18] is Large ribosomal subunit protein bL12m (Homo sapiens) (UniProt P52815). The data set is described as follows: Binding affinity to MRPL12 in human NCI-H358 cells at 1 uM by mass spectrometry based pull down assay. The data set is classed as cell-based.
For data set [19], the target named is F-actin-capping protein subunit beta (Homo sapiens) (UniProt P47756). Briefly: Binding affinity to CAPZB in human NCI-H358 cells at 1 uM by mass spectrometry based pull down assay. The format is cell-based.
F-actin-capping protein subunit beta (Homo sapiens), sequence (P47756 whole entry): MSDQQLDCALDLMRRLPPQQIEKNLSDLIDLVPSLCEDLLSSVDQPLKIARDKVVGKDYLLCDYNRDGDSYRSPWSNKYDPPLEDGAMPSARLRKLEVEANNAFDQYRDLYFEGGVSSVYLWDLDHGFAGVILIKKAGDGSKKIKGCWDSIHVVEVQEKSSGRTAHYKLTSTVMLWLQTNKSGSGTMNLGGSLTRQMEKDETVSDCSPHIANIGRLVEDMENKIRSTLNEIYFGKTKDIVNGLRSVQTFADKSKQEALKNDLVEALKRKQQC
Data set [20] has as its target Receptor-interacting serine/threonine-protein kinase 4 (Homo sapiens) (UniProt P57078). The data set is described as follows: Inhibition of ANKRD3 in human SKCO1 cells at 1 uM after 4 hrs using biotin labeled TWLAIKCSPSLHVDDR probe by mass-spectrometric analysis relative to control. The format is cell-based.
Data set [21] in a line: Increase in secretion of basic-FGF in IL-1alpha activated RA patient-derived synovial fibroblasts at 0.6 to 3 uM preincubated for 3 hrs followed by IL-1alpha stimulation measured after 18 hrs by sandwich immunoassay. The settings on record: human. A digest of the protocol:
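Primary human RA synovial fibroblasts (donor RA2159) seeded at 1000 viable cells/well, grown ~24 h at 37 °C/5% CO2, then starved overnight in basal medium and for a further ~4 h in basal medium with 0.1% BSA. Inhibitor or DMSO given 3 h before stimulation. Supernatants from two adjacent wells pooled as one replicate, biological duplicate. Luminex multiplex panels (48 analytes), diluted 1:3. Mock-supernatant background and spiked-ligand cross-reactivity controls included.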

For data set [22], the target named is T1, Dual specificity mitogen-activated protein kinase kinase 3 (Homo sapiens) (UniProt P46734).
T1 sequence (whole entry): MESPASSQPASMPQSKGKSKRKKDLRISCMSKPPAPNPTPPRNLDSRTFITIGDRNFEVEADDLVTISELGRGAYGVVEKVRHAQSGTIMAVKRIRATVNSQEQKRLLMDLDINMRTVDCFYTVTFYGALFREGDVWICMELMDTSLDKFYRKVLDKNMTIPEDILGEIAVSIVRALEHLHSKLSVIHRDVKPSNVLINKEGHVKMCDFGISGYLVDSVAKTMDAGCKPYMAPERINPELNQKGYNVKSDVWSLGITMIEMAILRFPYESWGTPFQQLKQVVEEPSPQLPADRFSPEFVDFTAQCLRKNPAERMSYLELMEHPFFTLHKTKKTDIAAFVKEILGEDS
The data set is described as follows: Inhibition of full length human MEK3 (1 to 318 residues) expressed in mammalian expression system assessed as enzyme activity at 1 uM by KINOMEScan assay relative to control. Details: scale not given: the % may be the effect or the level left. Summed up: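 In vitro ATP-site competition binding assay (KinomeScan) across a panel of 456 kinases. Compound was tested at 1 and 10 μM. The read-out is the binding inhibition score relative to control.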

One may read the inhibition as the relative decrease from the control value, in per cent.

The source made the active and inactive calls. No cut-off for these calls is given here.

14-3-3 protein epsilon (Homo sapiens), sequence (P62258 whole entry): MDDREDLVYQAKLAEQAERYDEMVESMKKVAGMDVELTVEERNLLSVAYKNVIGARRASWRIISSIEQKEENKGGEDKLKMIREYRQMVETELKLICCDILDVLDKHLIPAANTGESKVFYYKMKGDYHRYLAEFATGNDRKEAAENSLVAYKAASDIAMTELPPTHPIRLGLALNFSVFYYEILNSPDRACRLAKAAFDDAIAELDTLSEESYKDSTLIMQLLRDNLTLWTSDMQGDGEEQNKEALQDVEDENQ
14-3-3 protein theta (Homo sapiens), sequence (P27348 whole entry): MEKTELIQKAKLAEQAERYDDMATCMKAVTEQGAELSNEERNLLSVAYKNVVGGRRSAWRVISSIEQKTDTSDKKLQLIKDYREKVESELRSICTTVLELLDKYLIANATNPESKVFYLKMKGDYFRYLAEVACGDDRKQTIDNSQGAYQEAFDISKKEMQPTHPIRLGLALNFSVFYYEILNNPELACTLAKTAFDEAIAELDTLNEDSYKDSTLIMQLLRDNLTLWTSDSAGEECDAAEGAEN
Thioredoxin (Homo sapiens), sequence (P10599 whole entry): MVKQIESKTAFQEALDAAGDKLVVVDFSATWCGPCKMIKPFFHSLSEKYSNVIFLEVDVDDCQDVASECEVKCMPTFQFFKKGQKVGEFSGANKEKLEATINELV

With `C=CC(=O)Nc1ccccc1Nc1nc(Nc2ccc(N3CCN(CCOCCOCCOCCNC(=O)CCCC[C@@H]4SC[C@@H]5NC(=O)N[C@@H]54)CC3)cc2)ncc1Cl`, the result in [1], in data set [2], in data set [3], in [4], in data set [5] and in [6] was Active. The result in data set [7], in data set [8], in data set [9], in [10], in data set [11] and in data set [12] was Active. In addition, the outcome in [13], in [14], in data set [15], in data set [16], in data set [17] and in data set [18] was Active. Also, the outcome in data set [19] was Active.
Regarding `C=CC(=O)Nc1ccccc1Nc1nc(Nc2ccc(N3CCN(C)CC3)cc2)ncc1Cl`, the inhibition in data set [20] was -0.1%.
Consider `COc1cc(O)c2c(c1)/C=C/C[C@H](O)[C@H](O)C(=O)/C=C\C[C@H](C)OC2=O`, for which the values for the Activity entry in [21] and in data set [22] were “Non-Toxic” and 22%, respectively.
